Test results from publication PMC3625064 (Molecular cell, 2012).
Changes are numbered by the printed parent chain. Numbers in names are those of the source. No end group written: not given here.

Tests used:
LSD2 [1] = biological target: T1, LSD2 (Homo sapiens, UniProt Q8NB78); assay: nucleosome demethylation assay, stimulation; type: biochemical
T1 sequence (Q8NB78 1-822): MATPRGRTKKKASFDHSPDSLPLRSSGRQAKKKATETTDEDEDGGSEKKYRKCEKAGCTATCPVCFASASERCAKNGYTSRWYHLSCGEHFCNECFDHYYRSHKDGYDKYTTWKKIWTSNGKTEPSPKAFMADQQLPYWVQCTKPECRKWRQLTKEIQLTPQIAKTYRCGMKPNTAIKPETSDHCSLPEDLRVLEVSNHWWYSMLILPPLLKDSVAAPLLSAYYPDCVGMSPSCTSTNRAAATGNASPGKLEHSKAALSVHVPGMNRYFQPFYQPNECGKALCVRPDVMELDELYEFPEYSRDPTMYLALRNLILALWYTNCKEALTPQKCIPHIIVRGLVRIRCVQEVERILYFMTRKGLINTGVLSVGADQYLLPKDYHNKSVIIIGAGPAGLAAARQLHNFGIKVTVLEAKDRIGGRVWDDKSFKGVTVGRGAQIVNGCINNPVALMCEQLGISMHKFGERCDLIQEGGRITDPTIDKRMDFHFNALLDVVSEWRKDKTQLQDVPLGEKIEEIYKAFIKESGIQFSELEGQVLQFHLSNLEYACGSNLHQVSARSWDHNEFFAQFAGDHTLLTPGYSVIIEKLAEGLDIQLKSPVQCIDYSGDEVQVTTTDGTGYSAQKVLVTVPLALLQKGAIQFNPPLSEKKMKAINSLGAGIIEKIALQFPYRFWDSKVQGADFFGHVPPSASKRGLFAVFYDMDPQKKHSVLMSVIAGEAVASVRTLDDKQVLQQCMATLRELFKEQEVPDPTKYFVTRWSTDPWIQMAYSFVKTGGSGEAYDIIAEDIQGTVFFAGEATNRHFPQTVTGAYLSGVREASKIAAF

LSD2 [2] = biological target: T1, LSD2; assay: H3K4me2 peptide; type: biochemical; conditions: 50 μM H3K4me2 peptide (1–21), 50 mM Tris-HCl pH 8.5, 50 mM KCl, 5 mM MgCl2, 5% glycerol, 37°C, 30 min; MALDI-TOF MS
Method in brief: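 Purified LSD2, full-length or truncated (residues 51–822), incubated with NPAC-derived peptides or proteins and 50 μM H3K4me2 peptide (residues 1–21, >95% pure by HPLC and MS) in 50 mM Tris-HCl pH 8.5, 50 mM KCl, 5 mM MgCl2, 5% glycerol, 37°C, 30 min. Products desalted on C18 tips; MALDI-TOF MS at constant laser intensity across samples.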

[3] = biological target: T2, LSD2 (residues 51–822), as crystallised with NPAC (human, UniProt Q8NB78 51-822); assay: crystal structure
T2 sequence: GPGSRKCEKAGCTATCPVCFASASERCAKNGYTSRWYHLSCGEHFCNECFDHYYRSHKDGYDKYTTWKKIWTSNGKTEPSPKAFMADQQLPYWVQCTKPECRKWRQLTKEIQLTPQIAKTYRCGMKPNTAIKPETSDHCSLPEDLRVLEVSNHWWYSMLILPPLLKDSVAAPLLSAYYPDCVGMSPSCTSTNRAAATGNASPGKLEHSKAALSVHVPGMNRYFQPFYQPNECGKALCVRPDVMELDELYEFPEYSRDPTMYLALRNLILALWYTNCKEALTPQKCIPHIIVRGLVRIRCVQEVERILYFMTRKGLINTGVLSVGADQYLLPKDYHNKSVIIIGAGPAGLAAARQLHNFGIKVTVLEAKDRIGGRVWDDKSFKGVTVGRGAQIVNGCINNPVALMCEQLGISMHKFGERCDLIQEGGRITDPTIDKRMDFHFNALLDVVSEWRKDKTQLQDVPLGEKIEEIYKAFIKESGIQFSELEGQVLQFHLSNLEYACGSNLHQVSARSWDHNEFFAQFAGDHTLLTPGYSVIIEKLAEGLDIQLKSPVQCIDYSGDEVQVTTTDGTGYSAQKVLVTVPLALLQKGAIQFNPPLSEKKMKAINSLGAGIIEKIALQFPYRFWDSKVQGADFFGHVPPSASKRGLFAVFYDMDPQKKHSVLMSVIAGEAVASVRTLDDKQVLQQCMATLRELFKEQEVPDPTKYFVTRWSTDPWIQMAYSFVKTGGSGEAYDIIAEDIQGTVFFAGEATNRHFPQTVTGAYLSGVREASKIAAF

[4] = biological target: T3, LSD2 used for isothermal titration calorimetry (human, UniProt Q8NB78 1-822); assay: ITC
T3 sequence (looked up): T1 sequence (Q8NB78 1-822)

LSD2 [5] = biological target: T1, LSD2; assay: shorter H3K4me2 peptide; type: biochemical; conditions: H3K4me2 peptide (residues 1–15) as substrate; Figures S6A and S6B
Method in brief: (§1)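 Purified LSD2 (full-length or residues 51–822) was incubated with NPAC-derived peptides or proteins and an H3K4me2 peptide substrate. Products were desalted on C18 tips and analysed by MALDI-TOF MS at constant laser intensity for me1/me2 masses.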

LSD1 = assay: nucleosome demethylation by LSD1, stimulation by NPAC; type: biochemical, human; conditions: nucleosomes; Figure S1B
nucleosomal H3K4me2 = assay: nucleosome demethylation assay, demethylase activity toward nucleosomal H3K4me2; type: biochemical; conditions: recombinant NPAC, or NPAC complex purified from HeLa cells via TAP; immunoblot
Method in brief: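 Nucleosomes purified from HeLa cells were incubated with tandem-affinity-purified NPAC or LSD2 complexes from HeLa cells, with or without added recombinant NPAC. H3K4 demethylation was assessed by SDS-PAGE and immunoblot with methylation-specific histone H3 antibodies.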

[6] = system: LSD2 histone demethylation in U2OS cells; assay: immunofluorescence of histone marks in U2OS cells coexpressing LSD2 and NPAC; type: cell-based; conditions: coexpression of NPAC and LSD2; Figure S1D and data not shown
Method in brief: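 U2OS cells were transiently transfected with GFP-LSD2 alone or together with NPAC. Histone methylation marks were then detected by immunofluorescence with DAPI as DNA counterstain. Cells expressing similar levels of GFP-LSD2 were compared.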

LSD2 [7] = biological target: T1, LSD2; assay: longer H3K4me2 peptide; type: biochemical; conditions: H3K4me2 peptide (1–44) as substrate; Figure S6C
Method in brief: as §1

LSD2 [8] = biological target: T1, LSD2; assay: GST pull-down of His-LSD2; type: binding; conditions: GST pull-down of purified His-LSD2, SDS-PAGE, Coomassie blue staining
Method in brief: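 GST and GST-tagged wild-type or mutant NPAC proteins (linker-region and binding-site mutants) were used to pull down purified His-LSD2. His-LSD2 in input and bound fractions was resolved by SDS-PAGE and stained with Coomassie blue.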

In the case of DPHFHHFLLSQT [NP.WT], the “cofactor activity stimulating LSD2 demethylation of nucleosomes and synthetic histone peptides (summary)” value (LSD2 [1]; independent of PWWP module, discussion) is reported as “robust cofactor activity” and the “cofactor activity for LSD2 with H3K4me2 peptide (residues 1–21) as substrate” value (LSD2 [2]) is reported as “can stimulate LSD2-mediated demethylation of H3K4me2 peptides”.

B1: NPAC linker region (amino acids 152–268), as crystallised with LSD2 (domain or fragment, UniProt Q49A26 152-268, looked up)
chain: SERGSKSPLKRAQEQSPRKRGRPPKDEKDLTIPESSTVKGMMAGPMAAFKWQPTASEPVKDADPHFHHFLLSQTEKPAVCYQAITKKLKICEEETGSTSIQAADSTAVNGSITPTDK
B1: binds [3].

B2: wild-type NPAC dodecapeptide (residues 214–225) (peptide, UniProt Q49A26 214-225, looked up)
peptide: DPHFHHFLLSQT
In the case of B2, the Kd [4] is reported as 920 ± 80 nM.

B3: NPAC dodecapeptide (residues 214–225) F217A (peptide, UniProt Q49A26 214-225, looked up)
peptide: DPHAHHFLLSQT
B3 gave a Kd [4] of 930 ± 70 nM.

B4: NPAC: NPAC/GLYR1 (UniProtKB/Swiss-Prot ID: Q49A26), contains PWWP domain, AT-hook motif, and dehydrogenase domain (protein, UniProt Q49A26 1-553, looked up)
Cytokine-like nuclear factor …: MAAVSLRLGDLVWGKLGRYPPWPGKIVNPPKDLKKPRGKKCFFVKFFGTEDHAWIKVEQLKPYHAHKEEMIKINKGKRFQQAVDAVEEFLRRAKGKDQTSSHNSSDDKNRRNSSEERSRPNSGDEKRKLSLSEGKVKKNMGEGKKRVSSGSSERGSKSPLKRAQEQSPRKRGRPPKDEKDLTIPESSTVKGMMAGPMAAFKWQPTASEPVKDADPHFHHFLLSQTEKPAVCYQAITKKLKICEEETGSTSIQAADSTAVNGSITPTDKKIGFLGLGLMGSGIVSNLLKMGHTVTVWNRTAEKCDLFIQEGARLGRTPAEVVSTCDITFACVSDPKAAKDLVLGPSGVLQGIRPGKCYVDMSTVDADTVTELAQVIVSRGGRFLEAPVSGNQQLSNDGMLVILAAGDRGLYEDCSSCFQAMGKTSFFLGEVGNAAKMMLIVNMVQGSFMATIAEGLTLAQVTGQSQQTLLDILNQGQLASIFLDQKCQNILQGNFKPDFYLKYIQKDLRLAIALGDAVNHPTPMAAAANEVYKRAKALDQSDNDMSAVYRAYIH
modifications: His tag
In the case of B4, the “cofactor activity with shorter H3K4me2 peptide (residues 1–15)” value (LSD2 [5]) is reported as “did not detect NPAC cofactor activity”, the “stimulatory effect on nucleosome demethylation by LSD1” value (LSD1) is reported as “no stimulatory effect” and the “histone demethylase activity toward nucleosomes” value (nucleosomal H3K4me2) is reported as “possesses no demethylase activity”. For the same molecule, the “change of H3K9me2 and other histone marks” value [6] was “no detectable changes”.

B5: NPAC F217A protein: full-length F217A NPAC protein (protein, UniProt Q49A26 1-553, looked up, variant F217A)
chain: B4 Cytokine-like nuclear factor … with F217A
modifications: full-length
B5 was tested, and the “stimulation of LSD2 demethylation of the longer H3K4me2 peptide (1–44)” value (LSD2 [7]) was “very weak or undetectable” and the “cofactor activity of full-length NPAC protein, more NPAC and LSD2 proteins” value (LSD2 [1]; nucleosome demethylation, more NPAC and LSD2 proteins used, Figure S6E) was “residual stimulatory activity”.

B6: NP.d3: truncation protein containing the linker region, residues 152–252; GST-tagged (protein)
chain: SERGSKSPLKRAQEQSPRKRGRPPKDEKDLTIPESSTVKGMMAGPMAAFKWQPTASEPVKDADPHFHHFLLSQTEKPAVCYQAITKKLKICEEETGSTSIQ
modifications: left off: GST, end not stated, kept
For B6, the “LSD2 binding / interaction” value (LSD2 [8]) was “capable of directly interacting with LSD2”, the “LSD2 binding / interaction” value (LSD2 [8]; listed as linker region of NPAC) was “sufficient for LSD2 binding” and the “cofactor activity for LSD2 with H3K4me2 peptide (residues 1–21) as substrate” value (LSD2 [2]) was “strong cofactor activity for LSD2”.
